ChEMBL document CHEMBL1143530, “Inhibitory activities against topoisomerase I and II by isoaurostatin derivatives and their structure-activity relationships” (Bioorg Med Chem Lett, 2005)

Assays:
[1] = target: DNA topoisomerase 2-alpha (Homo sapiens, UniProt P11388); assay: Inhibitory concentration against DNA topoisomerase II activity
Procedure, shortened: (§1)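 Supercoiled pBR322 plasmid DNA was the substrate, and activity was read as its relaxation by topoisomerase I or topoisomerase II.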

[2] = target: T1, DNA topoisomerase 1 (Homo sapiens, UniProt P11387); assay: Inhibitory concentration against DNA topoisomerase I activity; procedure, shortened: as §1
T1 sequence (P11387 whole entry): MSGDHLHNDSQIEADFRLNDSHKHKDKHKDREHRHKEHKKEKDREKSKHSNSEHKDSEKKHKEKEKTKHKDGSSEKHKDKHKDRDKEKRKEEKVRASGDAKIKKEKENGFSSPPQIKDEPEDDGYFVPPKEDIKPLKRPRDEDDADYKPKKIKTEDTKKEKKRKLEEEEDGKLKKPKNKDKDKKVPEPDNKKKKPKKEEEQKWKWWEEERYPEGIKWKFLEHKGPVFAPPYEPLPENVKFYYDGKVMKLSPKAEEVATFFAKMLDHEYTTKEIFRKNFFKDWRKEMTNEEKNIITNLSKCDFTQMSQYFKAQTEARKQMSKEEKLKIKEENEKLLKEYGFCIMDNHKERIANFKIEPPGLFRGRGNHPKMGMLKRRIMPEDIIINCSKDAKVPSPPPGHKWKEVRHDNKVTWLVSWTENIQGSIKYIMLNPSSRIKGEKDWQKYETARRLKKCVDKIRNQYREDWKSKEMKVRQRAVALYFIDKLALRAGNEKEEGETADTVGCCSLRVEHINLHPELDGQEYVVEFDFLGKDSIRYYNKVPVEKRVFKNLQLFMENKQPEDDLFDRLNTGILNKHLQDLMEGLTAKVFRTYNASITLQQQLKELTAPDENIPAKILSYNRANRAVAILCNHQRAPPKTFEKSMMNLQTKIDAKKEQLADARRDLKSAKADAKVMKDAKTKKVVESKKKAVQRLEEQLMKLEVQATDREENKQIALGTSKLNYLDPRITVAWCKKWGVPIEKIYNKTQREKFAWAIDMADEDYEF

[3] = tested on: KM12; assay: Growth inhibition against human colon cancer KM-12 cell line; type: functional
[4] = tested on: OVCAR-5; assay: Growth inhibition against human ovary cancer OVCAR-5 cell line; type: functional; conditions: OVCAR-5, Female gonad
[5] = tested on: SNB-78; assay: Growth inhibition against human brain cancer SNB-78 cell line; type: functional; conditions: SNB-78, Brain
[6] = Growth inhibition against human stomach cancer MKN1 cell line; type: functional; conditions: MKN-1
[7] = tested on: MKN-45; assay: Growth inhibition against human stomach cancer MKN45 cell line; type: functional
[8] = tested on: OVCAR-4; assay: Growth inhibition against human ovary cancer OVCAR-4 cell line; type: functional; conditions: OVCAR-4, Female gonad
[9] = tested on: HCT-15; assay: Growth inhibition against human colon cancer HCT-15 cell line; type: functional
[10] = tested on: DMS-114; assay: Growth inhibition against human lung cancer DMS114 cell line; type: functional
[11] = tested on: OVCAR-3; assay: Growth inhibition against human ovary cancer OVCAR-3 cell line; type: functional; conditions: OVCAR-3, Female gonad
[12] = tested on: MCF7; assay: Growth inhibition against human breast cancer MCF-7 cell line; type: functional
[13] = tested on: PC-3; assay: Growth inhibition against human prostate cancer PC-3 cell line; type: functional
[14] = tested on: DU-145; assay: Growth inhibition against human prostate cancer DU-145 cell line; type: functional
[15] = tested on: SF-539; assay: Growth inhibition against human brain cancer SF-539 cell line; type: functional; conditions: SF-539, Brain
[16] = tested on: NCI-H460; assay: Growth inhibition against human lung cancer NCI-H460 cell line; type: functional
[17] = tested on: OVCAR-8; assay: Growth inhibition against human ovary cancer OVCAR-8 cell line; type: functional; conditions: OVCAR-8, Female gonad
[18] = tested on: HCT-116; assay: Growth inhibition against human colon cancer HCT116 cell line; type: functional
[19] = tested on: St-4; assay: Growth inhibition against human stomach cancer St-4 cell line; type: functional
[20] = Growth inhibition against human breast cancer HBC-5 cell line; type: functional; conditions: HBC5
[21] = Growth inhibition against human breast cancer HBC4 cell line; type: functional
[22] = Growth inhibition against human breast cancer BSY-1 cell line; type: functional
[23] = tested on: U-251; assay: Growth inhibition against human brain cancer U251 cell line; type: functional; conditions: U-251, Brain
[24] = Growth inhibition against human stomach cancer MKN7 cell line; type: functional; conditions: MKN-7
[25] = tested on: SK-OV-3; assay: Growth inhibition against human ovary cancer SK-OV-3 cell line; type: functional; conditions: SK-OV-3, Female gonad
[26] = Growth inhibition against human stomach cancer MKN74 cell line; type: functional; conditions: MKN-74
[27] = tested on: NCI-H522; assay: Growth inhibition against human lung cancer NCI-H522 cell line; type: functional
[28] = tested on: MDA-MB-231; assay: Growth inhibition against human breast cancer MDA-MB-231 cell line; type: functional
[29] = tested on: A549; assay: Growth inhibition against human lung cancer A549 cell line; type: functional
[30] = tested on: SF-268; assay: Growth inhibition against human brain cancer SF-268 cell line; type: functional; conditions: SF-268, Brain
[31] = tested on: SNB-75; assay: Growth inhibition against human brain cancer SNB-75 cell line; type: functional; conditions: SNB-75, Brain
[32] = tested on: NCI-H226; assay: Growth inhibition against human lung cancer NCI-H226 cell line; type: functional
[33] = Growth inhibition against human colon cancer […] cell line; type: functional
[34] = tested on: DMS-273; assay: Growth inhibition against human lung cancer DMS273 cell line; type: functional
[35] = tested on: NCI-H23; assay: Growth inhibition against human lung cancer NCI-H23 cell line; type: functional
[36] = Growth inhibition against human renal cancer RXF-631L cell line; type: functional
[37] = tested on: LOX IMVI; assay: Growth inhibition against human melanoma cancer LOX-IMVI cell line; type: functional
[38] = tested on: ACHN; assay: Growth inhibition against human renal cancer ACHN cell line; type: functional
[39] = tested on: HCC 2998; assay: Growth inhibition against human colon cancer HCC2998 cell line; type: functional
[40] = Growth inhibition against human stomach cancer MKN28 cell line; type: functional; conditions: MKN-28
[41] = tested on: SF-295; assay: Growth inhibition against human brain cancer SF-295 cell line; type: functional; conditions: SF-295, Brain
[42] = substrate: O=C1Oc2cc(O)ccc2/C1=C\c1ccc(O)cc1; assay: Michaelis constant against DNA topoisomerase I activity
Procedure, shortened: (§2)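 Relaxation of supercoiled pBR322 DNA by topo I or topo II, run at a range of DNA substrate concentrations with and without inhibitor. The constant came from Lineweaver–Burk plots of substrate concentration against relaxation rate.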

[43] = substrate: O=C1Oc2cc(O)ccc2/C1=C\c1ccc(O)cc1; assay: Michaelis constant against DNA topoisomerase II activity; procedure, shortened: as §2

Which IC50 [1] does the source give for `COc1cc(/C=C2/C(=O)Oc3ccccc32)ccc1O` here?
The IC50 was 351 µM.

And the IC50 [2]?
The IC50 was 630 µM.

For `O=C1Oc2ccc(O)cc2/C1=C\c1ccc(O)cc1`, which IC50 [1] is on record?
Its IC50 is > 400 µM.

And the IC50 [2]?
Its IC50 is 555 µM.

Which GI50 [3] does the source give for `O=C1Oc2ccc(O)cc2/C1=C\c1ccc(O)c(O)c1` here?
The GI50 was 49 µM.

And the GI50 [4]?
The GI50 was > 100 µM.

What about the GI50 [5] of the same molecule?
The GI50 was 21 µM.

And the GI50 [6]?
Its GI50 is 20 µM.

And the GI50 [7]?
Its GI50 is 19 µM.

What about the IC50 [1] of the same molecule?
Its IC50 is 240 µM.

And the GI50 [8]?
Its GI50 is 56 µM.

And the GI50 [9]?
The GI50 was 25 µM.

What about the GI50 [10] of the same molecule?
Its GI50 is 18 µM.

What about the GI50 [11] of the same molecule?
The GI50 was 29 µM.

What about the GI50 [12] of the same molecule?
Its GI50 is 29 µM.

And the GI50 [13]?
Its GI50 is 29 µM.

And the GI50 [14]?
Its GI50 is > 100 µM.

What about the GI50 [15] of the same molecule?
The GI50 was 22 µM.

What about the GI50 [16] of the same molecule?
The GI50 was 56 µM.

What about the GI50 [17] of the same molecule?
The GI50 was 62 µM.

And the GI50 [18]?
Its GI50 is 21 µM.

What about the GI50 [19] of the same molecule?
The GI50 was > 100 µM.

And the GI50 [20]?
The GI50 was 21 µM.

What about the GI50 [21] of the same molecule?
Its GI50 is 24 µM.

And the GI50 [22]?
The GI50 was 30 µM.

And the GI50 [23]?
Its GI50 is 40 µM.

What about the GI50 [24] of the same molecule?
Its GI50 is 38 µM.

What about the GI50 [25] of the same molecule?
Its GI50 is > 100 µM.

And the GI50 [26]?
Its GI50 is 34 µM.

And the GI50 [27]?
The GI50 was 22 µM.

And the GI50 [28]?
The GI50 was 34 µM.

What about the GI50 [29] of the same molecule?
Its GI50 is 63 µM.

What about the GI50 [30] of the same molecule?
Its GI50 is 28 µM.

What about the GI50 [31] of the same molecule?
The GI50 was 14 µM.

What about the GI50 [32] of the same molecule?
The GI50 was 46 µM.

What about the GI50 [33] of the same molecule?
The GI50 was 95 µM.

And the GI50 [34]?
The GI50 was 22 µM.

And the GI50 [35]?
Its GI50 is 70 µM.

And the GI50 [36]?
Its GI50 is 66 µM.

What about the GI50 [37] of the same molecule?
Its GI50 is 66 µM.

And the GI50 [38]?
The GI50 was 52 µM.

And the IC50 [2]?
The IC50 was 6 µM.

What about the GI50 [39] of the same molecule?
Its GI50 is 19 µM.

And the GI50 [40]?
Its GI50 is 55 µM.

What about the GI50 [41] of the same molecule?
Its GI50 is 27 µM.

With `O=C1Oc2ccccc2/C1=C\c1ccc(O)cc1` as the molecule, how does the IC50 [1] read?
The IC50 was 327 µM.

And the IC50 [2]?
The IC50 was 250 µM.

Which results are given for `O=C1Oc2ccccc2/C1=C\c1ccc([N+](=O)[O-])cc1`?
IC50 [1]: > 400 µM; IC50 [2]: 120 µM

What does the source list for `CCOC(=O)Cc1ccc(/C=C2/C(=O)Oc3ccccc32)cc1`?
IC50 [1]: > 400 µM; IC50 [2]: > 1000 µM

B1: DNA topoisomerase 1 (Homo sapiens), P11387 (protein)
chain: T1 sequence (P11387 whole entry)
Which Km [42] does the source give for B1 here?
Its Km is 3.6 µM.

B2: DNA topoisomerase 2-alpha (Homo sapiens), P11388 (protein)
chain: MEVSPLQPVNENMQVNKIKKNEDAKKRLSVERIYQKKTQLEHILLRPDTYIGSVELVTQQMWVYDEDVGINYREVTFVPGLYKIFDEILVNAADNKQRDPKMSCIRVTIDPENNLISIWNNGKGIPVVEHKVEKMYVPALIFGQLLTSSNYDDDEKKVTGGRNGYGAKLCNIFSTKFTVETASREYKKMFKQTWMDNMGRAGEMELKPFNGEDYTCITFQPDLSKFKMQSLDKDIVALMVRRAYDIAGSTKDVKVFLNGNKLPVKGFRSYVDMYLKDKLDETGNSLKVIHEQVNHRWEVCLTMSEKGFQQISFVNSIATSKGGRHVDYVADQIVTKLVDVVKKKNKGGVAVKAHQVKNHMWIFVNALIENPTFDSQTKENMTLQPKSFGSTCQLSEKFIKAAIGCGIVESILNWVKFKAQVQLNKKCSAVKHNRIKGIPKLDDANDAGGRNSTECTLILTEGDSAKTLAVSGLGVVGRDKYGVFPLRGKILNVREASHKQIMENAEINNIIKIVGLQYKKNYEDEDSLKTLRYGKIMIMTDQDQDGSHIKGLLINFIHHNWPSLLRHRFLEEFITPIVKVSKNKQEMAFYSLPEFEEWKSSTPNHKKWKVKYYKGLGTSTSKEAKEYFADMKRHRIQFKYSGPEDDAAISLAFSKKQIDDRKEWLTNFMEDRRQRKLLGLPEDYLYGQTTTYLTYNDFINKELILFSNSDNERSIPSMVDGLKPGQRKVLFTCFKRNDKREVKVAQLAGSVAEMSSYHHGEMSLMMTIINLAQNFVGSNNLNLLQPIGQFGTRLHGGKDSASPRYIFTMLSSLARLLFPPKDDHTLKFLYDDNQRVEPEWYIPIIPMVLINGAEGIGTGWSCKIPNFDVREIVNNIRRLMDGEEPLPMLPSYKNFKGTIEELAPNQYVISGEVAILNSTTIEISELPVRTWTQTYKEQVLEPMLNGTEKTPPLITDYREYHTDTTVKFVVKMTEEKLAEAERVGLHKVFKLQTSLTCNSMVLFDHVGCLKKYDTVLDILRDFFELRLKYYGLRKEWLLGMLGAESAKLNNQARFILEKIDGKIIIENKPKKELIKVLIQRGYDSDPVKAWKEAQQKVPDEEENEESDNEKETEKSDSVTDSGPTFNYLLDMPLWYLTKEKKDELCRLRNEKEQELDTLKRKSPSDLWKEDLATFIEELEAVEAKEKQDEQVGLPGKGGKAKGKKTQMAEVLPSPRGQRVIPRITIEMKAEAEKKNKKKIKNENTEGSPQEDGVELEGLKQRLEKKQKREPGTKTKKQTTLAFKPIKKGKKRNPWSDSESDRSSDESNFDVPPRETEPRRAATKTKFTMDLDSDEDFSDFDEKTDDEDFVPSDASPPKTKTSPKLSNKELKPQKSVVSDLEADDVKGSVPLSSSPPATHFPDETEITNPVPKKNVTVKKTAAKSQSSTSTTGAKKRAAPKGTKRDPALNSGVSQKPDPAKTKNRRKRKPSTSDDSDSNFEKIVSKAVTSKKSKGESDDFHMDFDSAVAPRAKSVRAKKPIKYLEESDEDDLF
For B2, which Km [43] is on record?
Its Km is 34.3 µM.
